Reference: ChEMBL document CHEMBL1131341, “Orally active antimalarial 3-substituted trioxanes: new synthetic methodology and biological evaluation” (J Med Chem, 1998)
pIC50: −log10 of the molar value.

What was measured:
Plasmodium falciparum = experiment: In vitro antimalarial activity in chloroquine-sensitive Plasmodium falciparum NF54; format: functional, organism-based
Procedure, shortened: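 IC50 (nM) was measured against cultured parasites in quadruplicate and derived from fitted dose-response curves with R² ≥0.989.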

Plasmodium berghei [1] = experiment: Effective in vivo dose ED90 against Plasmodium berghei N on oral administration; format: functional
Procedure, shortened: (§1)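 Mice infected with chloroquine-sensitive P. berghei (N) were dosed daily for 4 days at 1, 3, 10 and 30 mg/kg, with five mice per dose regimen. The ED values were derived from these four dose levels.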

Plasmodium berghei [2] = experiment: Effective in vivo dose ED50 against Plasmodium berghei N after subcutaneous dose at 1,3,10 or 30 mg/kg/day, n=5; format: functional; settings: sc; procedure, shortened: as §1
Plasmodium berghei [3] = experiment: Effective in vivo dose ED50 against Plasmodium berghei N after oral dose at 1,3,10 or 30 mg/kg/day, n=5; format: functional; procedure, shortened: as §1

For CO[C@H]1O[C@]2(CF)CC[C@H]3CCCCC31OO2, the pIC50 (Plasmodium falciparum) was 6.80.
CO[C@H]1O[C@]2(c3cccc4ccccc34)CC[C@H]3CCCCC31OO2 gave a pIC50 (Plasmodium falciparum) of 7.36.
In the case of CO[C@H]1O[C@]2(c3ccc(COC(C)=O)cc3)CC[C@H]3CCCCC31OO2, the ED90 (Plasmodium berghei [1]) was 22 µM/kg, the ED50 (Plasmodium berghei [2]) was 2.8 mg/kg and the ED50 (Plasmodium berghei [3]) was 14 mg/kg. For the same compound, the pIC50 (Plasmodium falciparum) was 7.70.
For C[C@@H]1CC[C@H]2[C@@H](C)C(=O)O[C@@H]3O[C@@]4(C)CC[C@@H]1[C@]32OO4 [ARTEMISININ], the ED50 (Plasmodium berghei [2]) was 3 mg/kg, the ED50 (Plasmodium berghei [3]) was 8.5 mg/kg and the pIC50 (Plasmodium falciparum) was 8.04.
CO[C@H]1O[C@]2(c3ccc(F)cc3)CC[C@H]3CCCCC31OO2 was tested, and the ED90 (Plasmodium berghei [1]) was 23 µM/kg, the ED50 (Plasmodium berghei [2]) was 6.8 mg/kg and the ED50 (Plasmodium berghei [3]) was 10 mg/kg. It also gave a pIC50 (Plasmodium falciparum) of 7.52.
CO[C@@H]1O[C@]2(c3ccc(F)cc3)CC[C@H]3CCCCC31OO2 showed a pIC50 (Plasmodium falciparum) of 7.19.
CO[C@@H]1O[C@]2(c3cccc4ccccc34)CC[C@H]3CCCCC31OO2 gave a pIC50 (Plasmodium falciparum) of 6.77.
Work on CO[C@H]1O[C@]2(c3ccc(CO)cc3)CC[C@H]3CCCCC31OO2 yielded an ED90 (Plasmodium berghei [1]) of 12 µM/kg, an ED50 (Plasmodium berghei [2]) of 3.4 mg/kg and an ED50 (Plasmodium berghei [3]) of 5.5 mg/kg. For the same compound, the pIC50 (Plasmodium falciparum) was 7.82.
Compound CO[C@H]1O[C@]2(C)CC[C@H]3CCCCC31OO2 has a pIC50 (Plasmodium falciparum) of 6.02.
In the case of CO[C@H]1O[C@]2(c3ccc(-c4ccccc4)cc3)CC[C@H]3CCCCC31OO2, the pIC50 (Plasmodium falciparum) was 7.17.
For CO[C@@H]1O[C@]2(c3ccco3)CC[C@H]3CCCCC31OO2, the pIC50 (Plasmodium falciparum) was 6.22.
CO[C@@H]1O[C@]2(c3ccc(CO)cc3)CC[C@H]3CCCCC31OO2 showed a pIC50 (Plasmodium falciparum) of 7.11.
CO[C@H]1O[C@]2(c3ccccc3)CC[C@H]3CCCCC31OO2 showed a pIC50 (Plasmodium falciparum) of 7.42.
Work on COC(=O)OCc1ccc([C@@]23CC[C@H]4CCCCC4(OO2)[C@H](OC)O3)cc1 yielded a pIC50 (Plasmodium falciparum) of 7.10.
CO[C@@H]1O[C@]2(c3ccc(C(F)(F)F)cc3)CC[C@H]3CCCCC31OO2 was tested, and the pIC50 (Plasmodium falciparum) was 7.41.
In the case of CO[C@@H]1O[C@]2(c3ccc(COCc4ccc(F)cc4)cc3)CC[C@H]3CCCCC31OO2, the pIC50 (Plasmodium falciparum) was 7.38.
For CO[C@H]1O[C@]2(c3ccc(Cl)cc3)CC[C@H]3CCCCC31OO2, the pIC50 (Plasmodium falciparum) was 7.26.
CO[C@@H]1O[C@]2(c3ccc(F)cc3C)CC[C@H]3CCCC[C@@]31OO2 showed a pIC50 (Plasmodium falciparum) of 7.00.
For CO[C@H]1O[C@]2(CCC(F)(F)F)CC[C@H]3CCCCC31OO2, the pIC50 (Plasmodium falciparum) was 7.08.
For CO[C@@H]1O[C@]2(c3ccc(Cl)cc3)CC[C@H]3CCCCC31OO2, the pIC50 (Plasmodium falciparum) was 7.31.
COCc1ccc([C@@]23CC[C@H]4CCCCC4(OO2)[C@@H](OC)O3)cc1 gave a pIC50 (Plasmodium falciparum) of 7.29.
CO[C@H]1O[C@]2(c3ccc(F)cc3C)CC[C@H]3CCCC[C@@]31OO2 gave a pIC50 (Plasmodium falciparum) of 7.47.
CCN(CC)CCCC(C)Nc1ccnc2cc(Cl)ccc12 (configuration not stated) [CHLOROQUINE] was tested, and the ED50 (Plasmodium berghei [2]) was 1 mg/kg and the ED50 (Plasmodium berghei [3]) was 1.2 mg/kg.
CO[C@@H]1O[C@]2(c3ccc(COC(C)=O)cc3)CC[C@H]3CCCCC31OO2 showed a pIC50 (Plasmodium falciparum) of 7.36.
Work on CO[C@@H]1O[C@]2(c3ccc(-c4ccccc4)cc3)CC[C@H]3CCCCC31OO2 yielded a pIC50 (Plasmodium falciparum) of 7.12.
CO[C@H]1O[C@]2(c3ccc(C(F)(F)F)cc3)CC[C@H]3CCCCC31OO2 showed a pIC50 (Plasmodium falciparum) of 7.28.
CO[C@@H]1O[C@@]2(c3ccccc3)OOC13CCCC[C@@H]3CC2C (some centres not stated) was tested, and the pIC50 (Plasmodium falciparum) was 7.68.
Work on COc1ccc([C@@]23CC[C@H]4CCCCC4(OO2)C(OC)O3)cc1 (some centres not stated) yielded a pIC50 (Plasmodium falciparum) of under 5.60.
CO[C@@H]1O[C@]2(c3ccccc3)CC[C@H]3CCCCC31OO2 showed a pIC50 (Plasmodium falciparum) of 6.96.
In the case of COCc1ccc([C@@]23CC[C@H]4CCCCC4(OO2)[C@H](OC)O3)cc1, the pIC50 (Plasmodium falciparum) was 7.41.
CO[C@@H]1O[C@]2(CF)CC[C@H]3CCCCC31OO2 was tested, and the pIC50 (Plasmodium falciparum) was 6.49.
Compound CO[C@H]1O[C@]2(c3ccc(COCc4ccc(F)cc4)cc3)CC[C@H]3CCCCC31OO2 has an ED90 (Plasmodium berghei [1]) of 6.8 µM/kg, an ED50 (Plasmodium berghei [2]) of 3.5 mg/kg and an ED50 (Plasmodium berghei [3]) of 3.8 mg/kg. The pIC50 (Plasmodium falciparum) was 7.64.
